# Bioassay records (PubChem BioAssay)
# The list is not random: actives were taken first. Their share in the collection is about 1.8%.
# CHRM5 PAM – positive allosteric modulators of human muscarinic M5 receptor. AID 624038. activation, % at 3 µM. actives 0.3% (n = 360,000). CHO-K1 hM5, Fluo-8 calcium, ACh EC20 PAM; 0% = ACh EC20, 100% = ACh EC100;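 active = activation above the run cutoff, the mean activation of all test compounds plus 3 SD, cut at about 18% in these data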
#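 system = human M5 receptor in CHO-K1 cells | compound = one concentration, 3 µM final (nominal) | schedule = Post-acetylcholine fluorescence recording 140 s | signal = Fluo-8 calcium dye fluorescence, kinetic read | benchmarks = low control EC20 acetylcholine (0%), high control EC100 acetylcholine (100%) | repeats = singlicate, one well per test compound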
# CHRM4 antagonist – blocks acetylcholine activation of human M4 receptor; actives 0.73% (n = 360,000); CHO-hM4 cells, ACh EC80, Fluo-8 calcium fluorescence; P08173; inhibition, % at 3 µM;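 active = inhibition above its plate's cutoff, the mean inhibition of sample wells plus 3 SD, cut at about 27% in these data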;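 also: 0% = acetylcholine EC80 with DMSO and 100% = DMSO without agonist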
# Target sequence (P08173 whole entry, looked up): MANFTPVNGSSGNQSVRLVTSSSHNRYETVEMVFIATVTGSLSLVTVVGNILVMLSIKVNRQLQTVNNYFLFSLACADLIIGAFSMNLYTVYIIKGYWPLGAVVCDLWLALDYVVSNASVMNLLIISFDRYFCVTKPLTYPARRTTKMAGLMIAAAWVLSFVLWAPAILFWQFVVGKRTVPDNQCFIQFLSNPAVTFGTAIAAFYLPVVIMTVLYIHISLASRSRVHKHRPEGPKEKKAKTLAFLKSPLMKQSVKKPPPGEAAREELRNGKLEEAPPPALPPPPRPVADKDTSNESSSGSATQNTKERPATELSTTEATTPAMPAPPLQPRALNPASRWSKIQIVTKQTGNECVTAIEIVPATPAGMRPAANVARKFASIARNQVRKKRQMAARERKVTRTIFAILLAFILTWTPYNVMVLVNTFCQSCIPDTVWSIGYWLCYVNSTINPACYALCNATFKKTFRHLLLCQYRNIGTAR
# CHRM4 agonist – agonists of human muscarinic M4 receptor (CHRM4) | P08173 | CHO-K1 hM4/Gqi5, Fluo-8 calcium fluorescence; vehicle 0%, full acetylcholine response 100% | activation, % at 3 µM | actives 0.14% (n = 360,000) | AID 624127;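 active = activation above the run mean over all test wells plus 3 SD, cut at about 32% in these data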;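 also: peak over basal fluorescence ratio per well then scaled between controls; 0% = DMSO wells and 100% = acetylcholine at EC100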
# M4 PAM – CHRM4 positive allosteric modulation; CHO-K1 hM4/Gqi5, Fluo-8 calcium fluorescence, ACh EC20; 0% = ACh EC20, 100% = maximal ACh; AID 624126; activation, % at 3 µM; P08173; actives 0.4% (n = 360,000);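 active = activation above its plate's cutoff, the mean activation of sample wells plus 3 SD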
# M5 antag – CHRM5 antagonism in calcium assay; AID 624040; inhibition, % at 3 µM; actives 0.59% (n = 360,000); P08912; CHO-hM5 cells, Fluo-8 calcium fluorescence, ACh EC80;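 active = inhibition above a per-plate cutoff, the mean of that plate's test compounds plus 3 SD, cut at about 27% in these data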;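 also: 0% = acetylcholine EC80 with DMSO and 100% = DMSO without agonist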
# M5 ag – agonists of human muscarinic M5 receptor (CHRM5). P08912. CHO-K1 hM5 cells, Fluo-8 calcium fluorescence; 0% DMSO wells, 100% maximal acetylcholine response. activation, % at 3 µM. actives 0.19% (n = 360,000);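 active = activation above the run's mean over test compounds plus 3 SD, cut at about 23% in these data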;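 also: signal is peak over basal fluorescence ratio across the kinetic read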
# * hit, by the source's call.
SMILES,CHRM5 PAM,CHRM4 antagonist,CHRM4 agonist,M4 PAM,M5 antag,M5 ag
CN(C)S(=O)(=O)c1ccc(NC(=O)c2cc(-c3cccs3)nc3ccccc23)cc1,-21,34*,22,-38,23,3
FC(F)(F)c1cc(-c2ccccc2)nc(N2CCCCCC2)n1,0,-2,1,14,0,-1
Cc1cc(Cl)ccc1OC(C)C(=O)Nc1ccc(C(=O)Nc2ccccc2C(=O)O)cc1 (centres undefined),17,-11,-2,23*,-11,2
CC(CCC(C)C(C)(C)C)[C@@H]1CC[C@H]2C3C[C@H](OS(O)(=S)=S)[C@H]4C[C@H](OS(O)(=S)=S)[C@@H](OS(O)(=S)=S)C[C@]4(C)[C@H]3CC[C@]12C (some centres undefined) (tested in a mixture with another compound),-27,51*,81*,-6,13,21
COCCn1cnc2c1c(=O)n(CC(=O)Nc1cc(C)on1)c(=O)n2Cc1ccccc1,-3,4,1,24*,-1,-5
COC(=O)C1=CN(c2ccccc2OC)C(N)=C(C#N)C1c1cccc([N+](=O)[O-])c1 (centres undefined),-4,-1,3,-4,6,0
COC(=O)c1ccccc1NC(=O)CSc1nc(O)c(-c2ccccc2)c(=O)[nH]1,3,-5,0,3,4,-2
CCOC(=O)c1ccc(NC(=O)c2nc[nH]c2C(=O)NCCCNC(=O)c2[nH]cnc2C(=O)Nc2ccc(C(=O)OCC)cc2)cc1,8,-6,1,4,2,3
CCn1cc(C(=S)N2CCC(C(N)=O)CC2)c2ccccc21,1,6,1,-4,15,-2
O=[N+]([O-])c1ccc(NC(=S)NCCc2ccc(F)cc2)cc1,-17,23,9,-15,33*,2
Cc1ccc(CSC(Nc2ccc(F)cc2)=C(C#N)C#N)cc1,-17,24,8,-9,31*,6
Cc1cc2c(c(=O)n1CC1CCCO1)C(c1ccc3c(c1)OCO3)C(C#N)=C(N)O2 (centres undefined),8,2,0,15,-2,-2
CCOc1cc(-c2nc3ccccn3c2NCC2CCCO2)ccc1O (centres undefined),-17,30*,22,-25,24,5
Cc1noc(C)c1S(=O)(=O)Nc1ccc2c(c1)C(=O)N([C@H](C)CO)C[C@H](C)[C@@H](CN(C)S(=O)(=O)c1ccc(F)cc1)O2,3,0,0,1,5,1
COc1ccc(C(=O)Oc2cc3c4c(c2)C(C)=CC(C)(C)N4C(=O)C3=O)cc1OC,-7,5,2,4,7,12
CC(/C=N/NC(=O)c1nnn(-c2nonc2N)c1C(C)C)=C\c1ccco1,7,8,2,17*,-3,0
COc1ccc(Cn2ccnc2)cc1Br,6,29*,1,1,8,-4
COc1ccc(NC(=O)CSc2nnnn2C)c([N+](=O)[O-])c1,-8,9,1,9,32*,-3
COc1ccc(-c2c[n+](CC(=O)OC3CC(C)CCC3C(C)C)c3n2CCC3)cc1 (centres undefined),-31,34*,1,-24,65*,-15
COc1cc(C2CC(=O)NC3=C2C(=O)CC(C)(C)C3)cc(OC)c1O (centres undefined),8,6,0,0,27*,-1
CC(=O)NNC(=S)NC(=O)C(c1ccccc1)c1ccccc1,9,4,16,5,-4,6
O=C([O-])c1ccccc1-[n+]1c(-c2ccccc2)cc(-c2ccccc2)cc1-c1ccccc1,-8,61*,0,-14,8,-13
CCOC(=O)C1(C)CCCN(C(=O)c2ccc(OC)c(OC)c2)C1 (centres undefined),4,-10,1,2,-10,2
CC(=O)c1ccc(S(=O)(=O)N2CCN(c3ccnc4cc(Cl)ccc34)CC2)cc1,-19,20,15,-11,8,4
CC[C@]12c3[nH]c4ccccc4c3CCN1C(=O)C(CC(=O)NCC13CC4CC(CC(C4)C1)C3)C[C@@H]2C(=O)N1CCN(C(=O)c2ccco2)CC1 (some centres undefined),-2,33*,6,-17,13,0
COC(=O)N/N=C/c1ccc([N+](=O)[O-])o1,10,14,1,30*,-13,2
CCOC(=O)c1ccccc1-n1c(C)cc(C2N=C(N)Nc3nc4ccccc4n32)c1C (centres undefined),-22,60*,1,-16,9,-7
